Measured values: PubChem BioAssay
Active and inactive are the calls of the source.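 Rule for the calls, unless noted: active = potentiation averaged over duplicate wells exceeding buffer-only control mean by more than 3 SD; inactive = the rest.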

Tests used:
[1] = nonspecific flux increase, KCNQ1-free cells – parental CHO cells, counter-screen for KCNQ1 potentiator project (AID 493006;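 active = duplicate-averaged activation above buffer control mean plus 5 SD of those controls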;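 for activation: fluorescence ratio of max minus min over baseline after K+ and Tl+ depolarization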); details: parental CHO-K1 cells, FluxOR thallium flux, at 10 µM; hits give high values
Procedure, shortened: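 Benchmarks – buffer and R-L3 controls · Assay system – untransfected host CHO-K1 cells with FluxOR thallium dye · Measure – fluorescence change ratio scaled 0% buffer, 100% R-L3 · Technique – kinetic thallium-flux fluorescence · Timing – overnight 37 °C plating, 90 min RT dye, 20 min compound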

[2] = target: Potassium voltage-gated channel subfamily KQT member 1 (Homo sapiens) (UniProt P51787); experiment: enhancement of KCNQ1 channel thallium flux – FluxOR thallium flux, CHO cells, duplicates, confirmation (AID 493007); details: KCNQ1 cell line, FluxOR thallium flux fluorescence, at 10 µM; hits give high values, % of reference activator effect, buffer zero;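 for outcome: cells depolarized by a potassium plus thallium sulfate stimulus after compound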
Potassium voltage-gated channel subfamily KQT member 1 (Homo sapiens), sequence (P51787 whole entry, looked up): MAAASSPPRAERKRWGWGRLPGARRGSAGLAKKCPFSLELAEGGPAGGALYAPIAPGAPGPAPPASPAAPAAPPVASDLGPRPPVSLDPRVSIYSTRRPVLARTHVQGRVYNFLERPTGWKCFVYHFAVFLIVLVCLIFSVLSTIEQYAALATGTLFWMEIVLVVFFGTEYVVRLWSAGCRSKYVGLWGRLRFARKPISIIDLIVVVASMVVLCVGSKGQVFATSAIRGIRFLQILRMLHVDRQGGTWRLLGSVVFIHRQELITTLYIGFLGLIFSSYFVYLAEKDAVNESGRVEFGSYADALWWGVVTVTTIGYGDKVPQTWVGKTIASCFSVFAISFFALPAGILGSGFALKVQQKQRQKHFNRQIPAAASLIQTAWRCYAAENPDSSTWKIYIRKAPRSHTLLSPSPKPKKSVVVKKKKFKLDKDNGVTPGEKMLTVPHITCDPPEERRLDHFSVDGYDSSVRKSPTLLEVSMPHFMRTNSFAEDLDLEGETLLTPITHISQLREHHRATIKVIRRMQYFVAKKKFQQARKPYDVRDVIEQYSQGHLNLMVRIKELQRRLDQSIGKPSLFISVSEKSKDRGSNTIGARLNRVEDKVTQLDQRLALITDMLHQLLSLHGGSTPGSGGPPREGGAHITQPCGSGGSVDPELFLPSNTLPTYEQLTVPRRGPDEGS
Procedure, shortened: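 Material: CHO cells stably expressing the KCNQ1 potassium channel / Times: dye 90 min then compound 20 min, both at room temperature / Detection: kinetic thallium influx fluorescence with FluxOR dye, 10 s baseline, 110 s post-stimulus / Benchmarks: buffer-only wells as 0% and R-L3 activator as 100% / Replicates: each compound tested in duplicate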

[3] = target: Potassium voltage-gated channel subfamily KQT member 2 (Rattus norvegicus) (UniProt O88943); experiment: KCNQ2 thallium flux enhancement – KCNQ2-CHO-K1 cells, selectivity assay for KCNQ1 potentiator project (AID 493009;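 active = mean duplicate potentiation above the buffer control mean plus 5 SD of buffer wells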;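 note: assay conditions were tuned for KCNQ1 rather than KCNQ2 modulators; signal is max minus min fluorescence divided by baseline after thallium stimulus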); details: FluxOR thallium flux fluorescence, at 10 µM; hits give high values, scaled: buffer 0, activator control 100
Potassium voltage-gated channel subfamily KQT member 2 (Rattus norvegicus), sequence (O88943 whole entry, looked up): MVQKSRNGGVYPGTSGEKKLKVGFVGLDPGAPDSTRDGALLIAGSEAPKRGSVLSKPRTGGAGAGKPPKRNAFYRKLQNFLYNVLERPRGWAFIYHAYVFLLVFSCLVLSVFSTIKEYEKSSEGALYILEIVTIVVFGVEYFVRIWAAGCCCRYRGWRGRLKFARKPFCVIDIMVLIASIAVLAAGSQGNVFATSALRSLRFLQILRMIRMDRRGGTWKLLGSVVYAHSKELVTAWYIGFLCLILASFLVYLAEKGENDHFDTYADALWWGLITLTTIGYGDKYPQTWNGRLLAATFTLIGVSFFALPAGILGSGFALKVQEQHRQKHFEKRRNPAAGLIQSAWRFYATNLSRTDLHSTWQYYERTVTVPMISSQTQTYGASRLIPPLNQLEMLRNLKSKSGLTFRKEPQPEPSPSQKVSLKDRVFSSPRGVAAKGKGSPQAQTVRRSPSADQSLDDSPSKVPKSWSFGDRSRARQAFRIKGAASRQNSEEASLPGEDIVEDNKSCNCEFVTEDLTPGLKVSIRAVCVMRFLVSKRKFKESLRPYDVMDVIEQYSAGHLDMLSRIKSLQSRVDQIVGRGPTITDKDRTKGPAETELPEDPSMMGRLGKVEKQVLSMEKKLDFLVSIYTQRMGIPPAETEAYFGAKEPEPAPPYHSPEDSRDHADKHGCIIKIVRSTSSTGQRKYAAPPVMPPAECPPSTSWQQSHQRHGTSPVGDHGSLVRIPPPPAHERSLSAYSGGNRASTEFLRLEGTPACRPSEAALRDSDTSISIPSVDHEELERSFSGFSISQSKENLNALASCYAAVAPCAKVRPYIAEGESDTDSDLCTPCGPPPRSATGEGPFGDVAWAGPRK

[4] = target: Potassium voltage-gated channel subfamily KQT member 1 (Homo sapiens) (UniProt P51787); experiment: KCNQ1 activators by electrophysiology – IonWorks patch clamp, KCNQ1-CHO cells, orthogonal assay for KCNQ1 potentiator project, confirmation (AID 493184;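 active = current rise at least 3 SD above the untreated control mean in each of two repeat wells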;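 for current potentiation: percent change of the same well's current before compound addition so 0% = no change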); details: automated patch clamp current, at 10 µM; hits give high values
Procedure, shortened: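 Probe or stimulus: depolarizing pulse to +40 mV from -90 mV; Material: CHO cells carrying KCNQ1; Compound: one dose, 10 µM final; Signal: automated voltage clamp, amphotericin B perforated patch; Read-out basis: percent current increase versus pre-compound level; Buffer or medium: pH 7.4 external bath; Replication: duplicates.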

| Compound | activation [1] | potentiation [2] | potentiation [3] | outcome [4] | outcome [1] | outcome [2] | outcome [3] | current potentiation [4] |
| --- | --- | --- | --- | --- | --- | --- | --- | --- |
| COc1ccccc1C(=O)NNC(=O)C(=O)Nc1cccc(Cl)c1C | 612% (active) | 206% (active) | 580% (active) | inactive | – | – | – | – |
| CCCCCNC(=O)Cn1c(=O)c2c(ncn2CC(C)C)n(Cc2ccccc2)c1=O | – | – | – | inactive | inactive | inactive | inactive | – |
| COc1ccc(-c2nc(CS(=O)CC(=O)NC3CCCC3)c(C)o2)cc1OC (stereo not given) | 168% (active) | 85% (active) | 244% (active) | inactive | – | – | – | – |
| Fc1ccc(-c2csc(NC(=S)Nc3ccccc3)n2)cc1 | 153% (active) | 52.5% (active) | 154% (active) | inactive | – | – | – | – |
| CC1CC(C)CN(Cc2nc(N)nc(Nc3ccc4ccccc4c3)n2)C1 (stereo not given) | 170% (active) | 43.5% (active) | 165% (active) | inactive | – | – | – | – |
| O=C(O)C(c1ccccc1)N1C(=O)/C(=C\c2ccc(-c3ccc(Br)cc3)o2)SC1=S (stereo not given) | – | 17.5% (active) | – | – | inactive | – | inactive | 15% (active) |
| C=CCn1c(N)c(C(=O)Nc2ccc(C)cc2)sc1=S | – | – | – | inactive | inactive | inactive | inactive | – |
| S=c1nc(C2CC2)[nH]c2ccccc12 | 414% (active) | 83.5% (active) | 351% (active) | inactive | – | – | – | – |
| CCOC(=O)c1cc2c(=O)n3ccccc3nc2n(CCCOC)c1=NC(=O)c1ccncc1 | – | – | – | inactive | inactive | inactive | inactive | – |
| Cc1ccc(S(=O)(=O)Nc2cc(C(F)(F)F)ccc2N2CCOCC2)c(C)c1 | – | – | – | inactive | inactive | inactive | inactive | – |
| C/C(=N\NS(=O)(=O)c1ccc(Br)cc1)c1cccs1 | – | – | – | inactive | inactive | inactive | inactive | – |
| CC(C)(C)C1(O)CC(C(F)(F)F)=NN1C(=O)Cc1ccc([N+](=O)[O-])cc1 (stereo not given) | – | – | – | inactive | inactive | inactive | inactive | – |
| S=C(N/N=C/c1ccccc1Cl)Nc1cccc(Cl)c1Cl | – | 71% (active) | 173% (active) | inactive | inactive | – | – | – |
| O=Cc1ccccc1OCCCOc1cccc2cccnc12 | – | – | – | inactive | inactive | inactive | inactive | – |
| C=CCN(c1ccccc1)S(=O)(=O)c1cccc(C(=O)Nc2cccc(C)n2)c1 | 290% (active) | 224% (active) | 358% (active) | inactive | – | – | – | – |
| Nc1c(C(=O)Nc2ccc(F)cc2)nnn1-c1cccc(C(F)(F)F)c1 | – | – | – | inactive | inactive | inactive | inactive | – |
| COc1cccc(C(=O)NNC(=O)C(=O)Nc2cccc(Cl)c2C)c1 | 195% (active) | 128% (active) | 299% (active) | inactive | – | – | – | – |
| CCn1ncc(Cl)c1C(=O)NC(=S)Nc1ccccc1Br | 272% (active) | 200% (active) | 340% (active) | inactive | – | – | – | – |
| CCOC(=O)c1c(CN2CCN(CCO)CC2)n(C)c2cc(Br)c(OC)cc12 | – | – | – | inactive | inactive | inactive | inactive | – |
| Cc1ccc(-n2c(C)cc(/C=N/NC(=O)CC3(C)OCCO3)c2C)c(C)c1 | – | – | – | inactive | inactive | inactive | inactive | – |

| Compound | activation [1] | potentiation [2] | potentiation [3] | outcome [4] | outcome [1] | outcome [2] | outcome [3] | current potentiation [4] |
| --- | --- | --- | --- | --- | --- | --- | --- | --- |
| CC(C)NC(=O)C1(S(=O)(=O)c2ccccc2)CC=CC1 | – | – | – | inactive | inactive | inactive | inactive | – |
| COc1cccc(N(C(=O)Cn2nnc(-c3ccc(C)o3)n2)C(C(=O)NC2CCCC2)c2ccncc2)c1 (stereo not given) | – | – | – | inactive | inactive | inactive | inactive | – |
| Cc1cccc(CC2CC(=O)N(c3ccc(C)cc3Br)C2=O)c1 (stereo not given) | – | – | – | inactive | inactive | inactive | inactive | – |
| COc1ccc(NC(=O)CC2C(=O)NCCN2C(=O)Nc2ccc(C(F)(F)F)cc2)cc1 (stereo not given) | – | – | – | inactive | inactive | inactive | inactive | – |
| Cc1sc2ncnc(SCC(=O)c3ccc(O)cc3O)c2c1C | 150% (active) | 20.5% (active) | 176% (active) | inactive | – | – | – | – |
| CCCC(=O)Nc1cc(Cl)ccc1N1CCN(C(=O)CC)CC1 | – | – | – | inactive | inactive | inactive | inactive | – |
| CC(=O)CSc1ncnc2sc3c(c12)CCC(C)C3 (stereo not given) | 474% (active) | 154% (active) | 406% (active) | inactive | – | – | – | – |
| Cc1c(CCC(=O)N2CCC[C@H]2C(=O)O)c(=O)oc2c(C)c3oc4c(c3cc12)CCCC4 | – | – | – | inactive | inactive | inactive | inactive | – |
| Cc1ccc(-n2ncc3c(SCC(=O)NNC(=O)c4ccco4)ncnc32)cc1 | – | – | – | inactive | inactive | inactive | inactive | – |
| Cc1cc(C)nc(NC(=O)/C=C/c2ccccc2Cl)n1 | – | – | – | inactive | inactive | inactive | inactive | – |
| COc1cccc(C(=O)Nc2nc(-c3ccccc3)c(-c3ccccc3)o2)c1 | 145% (active) | 31% (active) | 164% (active) | inactive | – | – | – | – |
| COc1ccc(C(=O)NC(=S)N2CCC(C)CC2)cc1Br | 185% (active) | 90% (active) | 290% (active) | inactive | – | – | – | – |
| COC(=O)CSc1nc(N)c2c3c(sc2n1)C(c1ccccc1)SC(c1ccccc1)C3 (stereo not given) | – | – | – | inactive | inactive | inactive | inactive | – |
| CCNC(=S)Nc1nc2c(cc1C(=O)OCC)CCCC2 | 140% (active) | 35% (active) | 177% (active) | inactive | – | – | – | – |
| Cc1nc(NCCc2cnc[nH]2)c2oc3ccccc3c2n1 | – | – | – | inactive | inactive | inactive | inactive | – |
| N=C1S/C(=C\c2ccc(-c3cccc(Cl)c3)o2)C(=O)N1c1nccs1 | – | 19% (active) | – | inactive | inactive | – | inactive | – |
| COc1ccc(/C=N\NC(=S)SCN2C(=O)C3CCC(C)(C2=O)C3(C)C)cc1 (stereo not given) | – | – | – | inactive | inactive | inactive | inactive | – |
| CCCc1cc(-c2n[nH]c(=S)n2C(C)c2ccccc2)cs1 (stereo not given) | 139% (active) | 37% (active) | – | inactive | – | – | inactive | – |
| CCc1ccc2nc(N(CCCN(C)C)C(=O)c3ccc(S(=O)(=O)N4CCCc5ccccc54)cc3)sc2c1 | – | – | – | inactive | inactive | inactive | inactive | – |
| Cc1ccc(-n2[nH]c(C)c(/C=N/N3C(=O)c4cccc5cccc(c45)C3=O)c2=O)cc1 | 153% (active) | 86% (active) | 225% (active) | inactive | – | – | – | – |

| Compound | activation [1] | potentiation [2] | potentiation [3] | outcome [4] | outcome [1] | outcome [2] | outcome [3] | current potentiation [4] |
| --- | --- | --- | --- | --- | --- | --- | --- | --- |
| Cn1c(=O)c2c3c(sc2n2c(SCC(N)=O)nnc12)CC(C(C)(C)C)CC3 (stereo not given) | – | – | – | inactive | inactive | inactive | inactive | – |
| O=C(O)CCC(=O)Nc1ccc(-c2nc3ccc(C(=O)c4ccccc4)cc3[nH]2)cc1 | – | – | – | inactive | inactive | inactive | inactive | – |
| Cc1nc(SCC(=O)NCC2CCCO2)c2c3c(sc2n1)CCCC3 (stereo not given) | 158% (active) | 55% (active) | 197% (active) | inactive | – | – | – | – |
| CC(C)(C)NC(=O)C(=O)NNC(=O)c1ccc(C(C)(C)C)cc1 | 341% (active) | 112% (active) | 352% (active) | inactive | – | – | – | – |
| COc1ccc2c(c1)c(=O)c(C(=O)O)c(-c1ccc3c(c1)OCO3)n2C | – | – | – | inactive | inactive | inactive | inactive | – |
| O=C(NC(=S)Nc1cccc(C(F)(F)F)c1)c1csnn1 | 595% (active) | 308% (active) | 618% (active) | inactive | – | – | – | – |
| O=C(NC(=S)N1CCN(c2c(Cl)cccc2[N+](=O)[O-])CC1)c1cccs1 | 236% (active) | 156% (active) | 375% (active) | inactive | – | – | – | – |
| CCC1CCc2c(sc(NC(=O)C3CC=CCC3C(=O)O)c2C#N)C1 (stereo not given) | – | – | – | inactive | inactive | inactive | inactive | – |
| Fc1cccc(/C=N/NC(=S)Nc2ccccc2Cl)c1 | – | 41.5% (active) | 158% (active) | inactive | inactive | – | – | – |
| Cc1sc2ncnc(SCC(=O)NC(=O)c3cccn3C)c2c1C | 170% (active) | 28.5% (active) | 201% (active) | inactive | – | – | – | – |
| Cc1cc(C)nc(N(C#N)CC(=O)c2ccccc2)n1 | – | – | – | inactive | inactive | inactive | inactive | – |
| CCN(c1ccccc1)S(=O)(=O)c1ccc(OC)c(NC(=O)COc2ccc(C(C)=O)cc2)c1 | – | – | – | inactive | inactive | inactive | inactive | – |
| Nc1nc(C23CC4CC(CC(C4)C2)C3)cs1 | – | – | 168% (active) | inactive | inactive | inactive | – | – |
| COCCCNC(=O)CC(NS(=O)(=O)c1ccc(F)cc1)c1ccc(OC)cc1 (stereo not given) | – | – | – | inactive | inactive | inactive | inactive | – |
| COC(=O)C1C(=O)c2c([nH]c(C(=O)OCCSC)c2C)CC1C (stereo not given) | – | – | – | inactive | inactive | inactive | inactive | – |
| Cn1nnnc1SCC(=O)NCc1ccc2c(c1)OCO2 | – | – | – | inactive | inactive | inactive | inactive | – |
| CCN1C(=O)/C(=C/c2ccc(OCc3ccc(C(=O)O)cc3)c(Cl)c2)NC1=S | 136% (active) | – | 168% (active) | inactive | – | inactive | – | – |
| Cc1nn(C)c(C(=O)NC(=S)Nc2ccccc2Br)c1Cl | 232% (active) | 96% (active) | 254% (active) | inactive | – | – | – | – |
| COc1ccc(C(=O)NNC(=O)C(=O)NC2CCCCC2)cc1 | – | 22% (active) | 168% (active) | inactive | inactive | – | – | – |
| Oc1c(Cl)cc(Cl)cc1/C=N/c1nccs1 | 174% (active) | – | – | inactive | – | inactive | inactive | – |
